Source: ChEMBL document CHEMBL4316598, “Synthesis, antiproliferative and apoptosis induction potential activities of novel bis(indolyl)hydrazide-hydrazone derivatives” (Bioorg Med Chem, 2019)
The source made the active and inactive calls. The calls are words filed in the database; no cut-off is given here.

How the values were obtained:
MCF7 [1] = experiment: Induction of ROS generation in human MCF7 cells at 5 uM after 8 hrs by DCFH-DA staining-based fluorescence spectrophotometric analysis relative to control; assay type: functional
Method in brief: (§1)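 DCFH-DA ROS: HeLa or MCF-7 cells at 2×10^6/well cultured 12 h, treated 4 or 8 h; t-BHP (10 μM) is the positive control. DCFH-DA 10 μM added for 10 min at 37 °C, cells washed twice with PBS. Fluorescence read at ex 485/em 520 nm. For the NAC arm, NAC (5 mM) is added to the medium before treatment.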

MDA-MB-231 = experiment: Cytotoxicity against human MDA-MB-231 cells assessed as reduction in cell viability after 4 hrs by MTT assay; assay type: functional, cell-based
Method in brief: (§2)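 MTT: 10,000–20,000 cells/well attached for 16 h, then washed twice with serum-free RPMI. Treated with 1–200 µM for 4 h, 3 parallel runs per concentration. MTT added for 2 h; medium partly removed and isopropanol added. A590 read. Viability = (A treated − A doxorubicin)/(A medium − A doxorubicin)×100. Mean of three experiments, triplicate wells each.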

[2] = molecular target: c-Jun N-terminal kinase, JNK (Homo sapiens) (UniProt P45983+P53779+P45984); experiment: Activation of JNK phosphorylation in human HeLa cells assessed as increase in ratio of phosphorylated JNK to total JNK level at 5 uM by ELISA; assay type: cell-based
Method in brief: (§3)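 Cell-based ELISA: HeLa or MCF-7 cells (20×10^3/well) grown overnight at 37 °C, 5% CO2, treated with 5 μM, then fixed and blocked. Probed with rabbit anti-total and anti-phospho P38, JNK or ERK1/2 (1:100), then HRP anti-rabbit IgG. Result is the phospho/total ratio; inhibitor arms use […], […] or SP600125. n=3.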

HeLa [3] = experiment: Induction of caspase-dependent apoptosis in human HeLa cells assessed as activation of caspase-7 at 1 to 3 uM after 24 hrs by Western blot analysis; assay type: functional, cell-based
Method in brief: (§4)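 Cells were treated at 1, 3 and 5 µM for 24 h at 37 °C. Lysis was in ice-cold Triton X-100 buffer with protease and phosphatase inhibitors; nuclear proteins were extracted separately. Protein was quantified by BCA. Lysates were separated by electrophoresis, transferred to nitrocellulose and blocked in non-fat milk for 1 h. Primary antibody was applied overnight at 4 °C and secondary for 1 h at 28 °C. Detection was by enhanced chemiluminescence.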

MCF7 [4] = experiment: Induction of apoptosis in human MCF7 cells assessed as necrotic cells at 1 uM after 8 hrs by annexin-V FITC/propidium iodide staining based flow cytometric analysis relative to control; assay type: functional
Method in brief: (§5)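 Cells were grown in DMEM with 10% heat-inactivated FBS at 37 °C and 5% CO₂, then plated at 500,000 cells/well in 24-well plates. They were treated from a DMSO stock (DMSO ≤0.1%) for 8, 12 or 16 h. After a PBS wash, cells were resuspended in binding buffer (10 mM HEPES pH 7.4, 2.5 mM CaCl₂, 140 mM NaCl, 0.1% BSA), stained 40 min with FITC-annexin V, then with PI, and run on the flow cytometer immediately. Values are the mean of three independent experiments.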

[5] = molecular target: MAP kinase p38 (Homo sapiens) (UniProt O15264+Q15759+Q16539+P53778); experiment: Activation of MAPK p38 phosphorylation in human MCF7 cells assessed as increase in ratio of phosphorylated p38 to total p38 level at 5 uM in presence of p38 kinase inhibitor […] by ELISA; assay type: cell-based; method in brief: as §3
HeLa [6] = experiment: Induction of ROS generation in human HeLa cells at 5 uM after 8 hrs by DCFH-DA staining-based fluorescence spectrophotometric analysis relative to control; assay type: functional; method in brief: as §1
HeLa [7] = experiment: Induction of apoptosis in human HeLa cells assessed as viable cells at 1 uM after 16 hrs by annexin-V FITC/propidium iodide staining based flow cytometric analysis relative to control; assay type: functional; details: read-out: Activity; method in brief: as §5
HeLa [8] = experiment: Induction of apoptosis in human HeLa cells assessed as late apoptotic cells at 1 uM after 8 hrs by annexin-V FITC/propidium iodide staining based flow cytometric analysis relative to control; assay type: functional; method in brief: as §5
MCF7 [9] = experiment: Induction of apoptosis in human MCF7 cells assessed as early apoptotic cells at 1 uM after 12 hrs by annexin-V FITC/propidium iodide staining based flow cytometric analysis relative to control; assay type: functional; method in brief: as §5
MCF7 [10] = experiment: Induction of apoptosis in human MCF7 cells assessed as viable cells at 1 uM after 8 hrs by annexin-V FITC/propidium iodide staining based flow cytometric analysis relative to control; assay type: functional; details: MCF7, 8 h, read-out: Activity; method in brief: as §5
HeLa [11] = experiment: Induction of cell cycle arrest in human HeLa cells at 1 uM after 16 hrs by propidium iodide/RNase A staining based FACS analysis; assay type: functional
Method in brief: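 Cells were seeded at 1 million cells/mL in 24-well plates and grown to 70% confluence. They were exposed at 1 µM for 16 h, washed in cold PBS, fixed in absolute ethanol and stored at −20 °C. Staining was with RNase A (20 µg/mL final) and PI (50 µg/mL final) for 30 min at 37 °C in the dark. Results are given as the percentage of cells in each cell-cycle phase by FACS.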

HeLa [12] = experiment: Induction of apoptosis in human HeLa cells assessed as viable cells at 1 uM after 8 hrs by annexin-V FITC/propidium iodide staining based flow cytometric analysis relative to control; assay type: functional; details: read-out: Activity; method in brief: as §5
MCF7 [13] = experiment: Induction of apoptosis in human MCF7 cells assessed as early apoptotic cells at 1 uM after 8 hrs by annexin-V FITC/propidium iodide staining based flow cytometric analysis relative to control; assay type: functional; method in brief: as §5
HeLa [14] = experiment: Induction of apoptosis in human HeLa cells assessed as necrotic cells at 1 uM after 16 hrs by annexin-V FITC/propidium iodide staining based flow cytometric analysis relative to control; assay type: functional; method in brief: as §5
HeLa [15] = experiment: Induction of apoptosis in human HeLa cells assessed as early apoptotic cells at 1 uM after 16 hrs by annexin-V FITC/propidium iodide staining based flow cytometric analysis relative to control; assay type: functional; method in brief: as §5
MCF7 [16] = experiment: Induction of caspase-dependent apoptosis in human MCF7 cells assessed as activation of caspase-7 at 1 to 3 uM after 24 hrs by Western blot analysis; assay type: functional, cell-based; method in brief: as §4
MCF7 [17] = experiment: Induction of apoptosis in human MCF7 cells assessed as late apoptotic cells at 1 uM after 12 hrs by annexin-V FITC/propidium iodide staining based flow cytometric analysis relative to control; assay type: functional; method in brief: as §5
MCF7 [18] = experiment: Induction of ERK/MAPK signal transduction pathway in human MCF7 cells assessed as increase in p53 phosphorylation; assay type: cell-based
MCF7 [19] = experiment: Induction of apoptosis in human MCF7 cells assessed as viable cells at 1 uM after 16 hrs by annexin-V FITC/propidium iodide staining based flow cytometric analysis relative to control; assay type: functional; details: MCF7, 16 h, read-out: Activity; method in brief: as §5
HeLa [20] = experiment: Cytotoxicity against human HeLa cells assessed as reduction in cell viability after 4 hrs by MTT assay; assay type: functional, cell-based; method in brief: as §2
MCF7 [21] = experiment: Induction of apoptosis in human MCF7 cells assessed as late apoptotic cells at 1 uM after 8 hrs by annexin-V FITC/propidium iodide staining based flow cytometric analysis relative to control; assay type: functional; method in brief: as §5

- Activity [2]: Active
- Activity [5]: inactive
SMILES: Cn1cc(/C=N\NC(=O)c2cn(C)c3ccc(Br)cc23)c2ccccc21
- Activity (MCF7 [1]): 48.3%
- Activity (MDA-MB-231): Dose-dependent effect
- IC50 (MDA-MB-231; MDA-MB-231, 4 h): 5.49 µM
- Activity (HeLa [3]): inactive
- Activity (MCF7 [4]): 0.33%
- Activity (HeLa [6]): 58.9%
- viability at 1 µM (HeLa [7]): 14.3%
- Activity (HeLa [8]): 11.5%
- Activity (MCF7 [9]): 21.18%
- viability at 1 µM (MCF7 [10]): 93.4%
- Activity (HeLa [11]): inactive
- viability at 1 µM (HeLa [12]): 68.8%
- Activity (MCF7 [13]): 2.26%
- Activity (HeLa [14]): 1.77%
- Activity (HeLa [15]): 12.23%
- Activity (MCF7 [16]): inactive
- Activity (MCF7 [17]): 35.72%
- Activity (MCF7 [18]): Active
- viability at 1 µM (MCF7 [19]): 20.4%
- Activity (HeLa [20]): Dose-dependent effect
- IC50 (HeLa [20]; Homo sapiens, HeLa, 4 h, read-out: IC50): 1690 nM
- Activity (MCF7 [21]): 4.01%
